Assay results: ChEMBL document CHEMBL1122688, “Antimycotic azoles. 7. Synthesis and antifungal properties of a series of novel triazol-3-ones” (1984)

What was measured:
Phialophora verrucosa = assay: In vitro antifungal activity against Phialophora verrucosa; assay type: functional
Outline: (§1)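 Fungal growth-inhibition screen (Godefroi method) against dermatophytes, yeasts, moulds and other fungi. The value is the lowest concentration (µg/mL) giving total inhibition of growth, tested up to 100 µg/mL.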

Cryptococcus neoformans = assay: In vitro antifungal activity against Cryptococcus neoformans; assay type: functional; outline: as §1
[1] = In vivo activity against microsporosis guinea pig, measured as the ratio of animals cured/animals infected (C/I) at dose 10 mg/kg; C/I = 1/8; assay type: functional
[2] = In vivo activity against vaginal candidoses in rats, measured as the ratio of animals cured/animals infected (C/I) at dose 0.63 mg/kg; C/I = 4/8; assay type: functional
Rattus norvegicus [3] = assay: In vivo activity against vaginal candidoses in rats, measured as the ratio of animals cured/animals infected (C/I) at dose 1.25 mg/kg; C/I = 5/6; assay type: functional
Candida albicans = assay: In vitro antifungal activity against Candida albicans; assay type: functional; outline: as §1
Saprolegnia = assay: In vitro antifungal activity against Saprolegnia sp; assay type: functional; outline: as §1
[4] = In vivo activity against vaginal candidoses in rats, measured as the ratio of animals cured/animals infected (C/I) at dose 10 mg/kg; C/I = 2/2; assay type: functional
[5] = In vivo activity against microsporosis guinea pig, measured as the ratio of animals cured/animals infected (C/I) at dose 1.25 mg/kg; C/I = 0/2; assay type: functional
Sporothrix schenckii = assay: In vitro antifungal activity against Sporothrix schenck ii; assay type: functional; outline: as §1
Trichophyton rubrum = assay: In vitro antifungal activity against Trichophyton rubrum; assay type: functional; outline: as §1
[6] = In vivo activity against microsporosis guinea pig, measured as the ratio of animals cured/animals infected (C/I) at dose 2.5 mg/kg; C/I = 0/2; assay type: functional
Microsporum canis = assay: In vitro antifungal activity against Microsporum canis; assay type: functional; outline: as §1
Candida tropicalis = assay: In vitro antifungal activity against Candida tropicalis; assay type: functional; outline: as §1
[7] = In vivo activity against vaginal candidoses in rats, measured as the ratio of animals cured/animals infected (C/I) at dose 2.5 mg/kg; C/I = 4/6; assay type: functional
Trichophyton benhamiae = assay: In vitro antifungal activity against Trichophyton mentagrophytes; assay type: functional, Arthroderma benhamiae; outline: as §1
[8] = In vitro antifungal activity against Mucor sp; assay type: functional; outline: as §1
Aspergillus fumigatus = assay: In vitro antifungal activity against Aspergillus fumigatus; assay type: functional; outline: as §1
[9] = In vivo activity against vaginal candidoses in rats, measured as the ratio of animals cured/animals infected (C/I) at dose 2.5 mg/kg; 3/6; assay type: functional
[10] = In vivo activity against vaginal candidoses in rats, measured as the ratio of animals cured/animals infected (C/I) at dose 1.25 mg/kg; 1/2; assay type: functional
[11] = In vivo activity against microsporosis guinea pig, measured as the ratio of animals cured/animals infected (C/I) at dose 10 mg/kg; 2/2; assay type: functional
[12] = In vivo activity against microsporosis guinea pig, measured as the ratio of animals cured/animals infected (C/I) at dose 2.5 mg/kg; 4/6; assay type: functional
[13] = In vivo activity against vaginal candidoses in rats, measured as the ratio of animals cured/animals infected (C/I) at dose 0.63 mg/kg; 1/6; assay type: functional
[14] = In vivo activity against microsporosis guinea pig, measured as the ratio of animals cured/animals infected (C/I) at dose 1.25 mg/kg; 0/4; assay type: functional
[15] = In vivo activity against microsporosis guinea pig, measured as the ratio of animals cured/animals infected (C/I) at dose 2.5 mg/kg; C/I = 0/5; assay type: functional
[16] = In vivo activity against vaginal candidoses in rats, measured as the ratio of animals cured/animals infected (C/I) at dose 2.5 mg/kg; C/I = 9/10; assay type: functional
Rattus norvegicus [17] = assay: In vivo activity against vaginal candidoses in rats, measured as the ratio of animals cured/animals infected (C/I) at dose 1.25 mg/kg; C/I = 9/10; assay type: functional
[18] = In vivo activity against vaginal candidoses in rats, measured as the ratio of animals cured/animals infected (C/I) at dose 0.63 mg/kg; C/I = 3/10; assay type: functional
[19] = In vivo activity against vaginal candidoses in rats, measured as the ratio of animals cured/animals infected (C/I) at dose 10 mg/kg; C/I = 6/6; assay type: functional
[20] = In vivo activity against microsporosis guinea pig, measured as the ratio of animals cured/animals infected (C/I) at dose 1.25 mg/kg; C/I = 0/6; assay type: functional
[21] = In vivo activity against microsporosis guinea pig, measured as the ratio of animals cured/animals infected (C/I) at dose 20 mg/kg; C/I = 1/6
[22] = In vivo activity against vaginal candidoses in rats, measured as the ratio of animals cured/animals infected (C/I) at dose 2.5 mg/kg; C/I = 0/2; assay type: functional
[23] = In vivo activity against vaginal candidoses in rats, measured as the ratio of animals cured/animals infected (C/I) at dose 2.5 mg/kg; C/I = 1/4; assay type: functional
[24] = In vivo activity against vaginal candidoses in rats, measured as the ratio of animals cured/animals infected (C/I) at dose 0.63 mg/kg; C/I = 0/2; assay type: functional
[25] = In vivo activity against microsporosis guinea pig, measured as the ratio of animals cured/animals infected (C/I) at dose 10 mg/kg; C/I = 0/2; assay type: functional
[26] = In vivo activity against vaginal candidoses in rats, measured as the ratio of animals cured/animals infected (C/I) at dose 10 mg/kg; C/I = 3/4; assay type: functional
[27] = In vivo activity against microsporosis guinea pig, measured as the ratio of animals cured/animals infected (C/I) at dose 20 mg/kg; C/I = 2/2; assay type: functional

Compound	Inhibition (Phialophora verrucosa) [µg/mL]	Inhibition (Cryptococcus neoformans) [µg/mL]	C/I ratio [1]	Inhibition (Candida albicans) [µg/mL]	Inhibition (Saprolegnia) [µg/mL]	Inhibition (Sporothrix schenckii) [µg/mL]	Inhibition (Trichophyton rubrum) [µg/mL]	Inhibition (Microsporum canis) [µg/mL]	Inhibition (Candida tropicalis) [µg/mL]	Inhibition (Trichophyton benhamiae) [µg/mL]	Inhibition [8] [µg/mL]	Inhibition (Aspergillus fumigatus) [µg/mL]	C/I ratio [22]	further results
Cn1ncn(-c2ccc(N3CCN(c4ccc(OC[C@@H]5COC(Cn6cncn6)(c6ccc(Cl)cc6Cl)O5)cc4)CC3)cc2)c1=O (some centres undefined)	100	100	1	100	>100	>100	10	>100	10	1	>100	>100	–	C/I ratio [2]: 0.5; C/I ratio (Rattus norvegicus [3]): 5; C/I ratio [4]: 1; C/I ratio [5]: 0; C/I ratio [6]: 0; C/I ratio [7]: 4
C=CCn1ncn(-c2ccc(N3CCN(c4ccc(OC[C@@H]5COC(Cn6cncn6)(c6ccc(Cl)cc6Cl)O5)cc4)CC3)cc2)c1=O (some centres undefined)	–	–	–	–	–	–	–	–	–	–	–	–	–	C/I ratio [9]: 0.5; C/I ratio [10]: 1; C/I ratio [11]: 2; Lowest level of total inhibition (Microsporum canis): > 100 µg/mL; C/I ratio [12]: 0.667; C/I ratio [13]: 1; C/I ratio [14]: 0
CCCn1ncn(-c2ccc(N3CCN(c4ccc(OC[C@@H]5COC(Cn6cncn6)(c6ccc(Cl)cc6Cl)O5)cc4)CC3)cc2)c1=O (some centres undefined)	>100	100	1	>100	>100	>100	1	>100	100	100	>100	>100	–	C/I ratio [15]: 0; C/I ratio [16]: 9; C/I ratio (Rattus norvegicus [17]): 0.9; C/I ratio [18]: 0.3; C/I ratio [19]: 6; C/I ratio [20]: 0
CCCCn1ncn(-c2ccc(N3CCN(c4ccc(OC[C@@H]5COC(Cn6cncn6)(c6ccc(Cl)cc6Cl)O5)cc4)CC3)cc2)c1=O (some centres undefined)	>100	>100	–	>100	>100	>100	>100	>100	>100	100	>100	>100	0	C/I ratio [21]: 1
CCCn1nc(C)n(-c2ccc(N3CCN(c4ccc(OC[C@@H]5COC(Cn6cncn6)(c6ccc(Cl)cc6Cl)O5)cc4)CC3)cc2)c1=O (some centres undefined)	>100	100	–	100	>100	>100	>100	>100	100	1	>100	>100	–	C/I ratio [23]: 1; C/I ratio [24]: 0
Cc1nn(C)c(=O)n1-c1ccc(N2CCN(c3ccc(OC[C@@H]4COC(Cn5ccnc5)(c5ccc(Cl)cc5Cl)O4)cc3)CC2)cc1 (some centres undefined)	>100	>100	–	100	>100	>100	100	100	> 100	10	>100	100	0	C/I ratio [25]: 0; C/I ratio [26]: 0.75; C/I ratio [27]: 2
